The data set relates to MS2 coat protein. The data set is described as follows: apparent Kd, MS2 coat protein; higher = weaker binding; RNA-MaP array; FMN 200 µM where present. The method, boiled down: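 Stalled E. coli RNA polymerase produced the designs on Illumina sequencing-chip clusters. SNAP-549-labelled MS2 coat protein was added from 0.7 or 1.5 nM, doubling to 3 µM, without and then with constant ligand, in 100 mM Tris-HCl pH 7.5, 80 mM KCl, 4 mM MgCl2, BSA, DTT, yeast tRNA and Tween-20. The apparent Kd is the median of filtered per-cluster fits of green signal normalised to red-channel RNA signal and control-cluster median Fmax.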

Setting [1] is: designed as: ON switch for flavin mononucleotide, no ligand.
The mark [2] stands for this setting: ligand present: flavin mononucleotide, designed as: ON switch for flavin mononucleotide.
Where [3] appears, read: designed as: OFF switch for flavin mononucleotide, no ligand.
Where [4] appears, read: ligand present: flavin mononucleotide, designed as: OFF switch for flavin mononucleotide.

As a reminder, the apparent Kd is a dissociation constant that holds for the conditions of the assay. For “GUGGUCAGACAUGAGGAUCACCCAUGUGGAAUAAAUAAGGUACAGGAUAUCUAAUAUAGGAUAUAAGAGAAGGGUAGGUUGGUG”, the “apparent Kd” value reads like this: under setting [1], 75.4 nM; under setting [2], 78.4 nM.

As to “GUCGGCUCGUGAGGAUAUACAACACUGCUUCGGCAGUGUAUUAAGAUCACAUGAGGAUCACCCAUGUAGAAGGCACGAGCUGAU”, the “apparent Kd” value is 13.8 nM under setting [3] and 221 nM under setting [4].

On to “UGAGACCUCACAGGAUAUGCUGGACUUUGUCCAGCAGAAGGGUGAAAACAUGAGGAUCACCCAUGUAUGGUCUCCAAAUUUAAU”, for which the “apparent Kd” value reads like this: under setting [1], 164 nM; under setting [2], 12.7 nM.

On to “UCCAAAUCGUAGAAGGGUGACAUGAGGAUCACCCAUGUGCAGCAGCCGUGAAUGGCCAUGCUGCCACAGGAUAUACGAUGGAGU”, for which the “apparent Kd” value was 49 nM under setting [1] and 43 nM under setting [2].

In the case of “GCCUGCUGGCAAGGAUAUUCUGUGCGGUUCCGGCUCGUGUCUGUUACAUGAGGAUCACCCAUGUGGGAGAAGGUGUCUGUGGCC”, the “apparent Kd” value reads like this: under setting [3], 6.21 nM; under setting [4], 5.88 nM.

On to “ACGUAACGGUGCGCGAGUGGACGGAGAAGGCAGACAUGAGGAUCACCCAUGUGAGCCUGCUAUUCUGAGGAUAUCCGUCCGCAC”, for which the “apparent Kd” value under setting [3] came out at 38.9 nM and the “apparent Kd” value under setting [4] was 254 nM.

Turning to “CCAUGGCAUGUAGGAUAUGUCUGACAAAGUCAGACAGAAGGACAUGAGGAUCACCCAUGUAAUGGAAAACCAAUAUAGCCAUGG”, the “apparent Kd” value is 7.62 nM under setting [3] and 11.3 nM under setting [4].

On to “AAUAACAGAGGAUAUACUAUUUUAUGUAUUUAUUAUUUUAAACAUGAGGAUCACCCAUGUAGAAGGCUGAUUAA”, for which the “apparent Kd” value under setting [3] turned out to be 28.1 nM and the “apparent Kd” value under setting [4] was 30.4 nM.

On to “UCAUGCAUAGCGAUAUGAUCGAGAGAUCAUGUCGCUAAAUUUAGAAGGACAUGAGGAUCACCCAUGUAGGAUAUGGGAGCAUGA”, for which the “apparent Kd” value reads like this: under setting [1], 43 nM; under setting [2], 11 nM.

For the sequence “AAAUAACAUGAGGAUCACCCAUGUCCGCGCCAUCAAGGAUAUGGGUGCCGGCUAGGUCAGCUAGAAGGUGGUGGUG”, the “apparent Kd” value was determined as 28.8 nM under setting [1] and 34.5 nM under setting [2].

“AAGGAACAUGAGGAUCACCCAUGUGAGGAUAUGUGAGAAGGAUUUGAGAAGGAGAGGGACAGAAGGCACUAGGA”: the “apparent Kd” value by setting is: under setting [3], 46.9 nM; under setting [4], 41.8 nM.

Consider “AUCAGCUUGUCAGGAUAUACGUCACUGCGUCAGCAGUGUGGUAAGAUCACAUGAGGAUCACCCAUGUAGAAGGGACGAGCUGAU”, for which the “apparent Kd” value is, setting by setting: under setting [3], 12.9 nM; under setting [4], 321 nM.

For “AAACUCAUUGUCAGGAUAUGUAUUGAAGGAAUCGGACAGAAGGGACAUGAGGAUCACCCAUGUUACUAAGACCC”, the “apparent Kd” value under setting [3] is 25.9 nM and the “apparent Kd” value under setting [4] came to 74.3 nM.

Take “AAAAAACAUGAGGAUCACCCAUGUCAGGAUAUCUGGAGAAACGGAAAGAAAAAGAAACGGAGAAGGGACAUAAA”: the “apparent Kd” value amounted to 41.1 nM under setting [3] and 48 nM under setting [4].

As to “GCCAUCAUAUGAGGAUAUGACACCGAAACGGUGUCAGAAGGCAUGUCGAUAGACAUGAGGAUCACCCAUGUUUACAUGAUGGCA”, the “apparent Kd” value reads like this: under setting [1], 91.5 nM; under setting [2], 20.7 nM.

With “CUGUUAUAGGUCCAGAAUUACAACAUGAGGAUCACCCAUGUGCAGGAUAUCGGGUUGAUAGGCGCCGAGAAGGGUAUAGUCACG”, the “apparent Kd” value is 75.8 nM under setting [3] and 70.8 nM under setting [4].

“AGGAGUAAAGGGAAUAACAUGAGGAUCACCCAUGUAUGGGAGAGAAGGCAGAUUGGAGGACGAUCUGAGGAUAUUUAAACUCUA”: the “apparent Kd” value is, setting by setting: under setting [1], 53.5 nM; under setting [2], 20.1 nM.

As for “GGACGUCACAUUAACAUGAGGAUCACCCAUGUGAAAACACAUGAGGAUAUGGAUCCUAAUUGGAUCCAGAAGGCAUGGACGUCC”, the “apparent Kd” value under setting [2] amounted to 6.6 nM.

As to “GUCGGAAACGACAAAAGUAGCAUACGAGAAGGCUGAUCCAAGACAUGAGGAUCACCCAUGUAGUUAGAGGAUAUUGGAUGCUAC”, the “apparent Kd” value was 63.8 nM under setting [1] and 10.7 nM under setting [2].

For the sequence “CGCUAUGACAUAGGAUAUUGGUACAUGAGGAUCACCCAUGUCAACCUUUAAGCAAAAUUUGUUGACAAGAAGGAUGUGGUAGCG”, the “apparent Kd” value is 11 nM under setting [1] and 7.71 nM under setting [2].

“ACUAAUAAGUGAGGAUAUACAUAAUUCAUAUCAGUAGAAGGCACAAUCCUCUUUACAUGAGGAUCACCCAUGUUAUAUAUAUAA”: the “apparent Kd” value was found to be 73.8 nM under setting [3] and 194 nM under setting [4].

“GGAUAGGACAGAGGAUAUACGUGCUAGACAUACUAGCAAAAUUUCCUCACAUGAGGAUCACCCAUGUAGAAGGCUGUCCUAUCG”: the “apparent Kd” value under setting [3] was determined as 18.7 nM and the “apparent Kd” value under setting [4] is 440 nM.

On to “GGAUCGAGUGUGAGGAUAUGCUGGUCCUUGGAUCAGCAGAAGGCACAUGAGGAUCACCCAUGUGAAUACGGUCC”, for which the “apparent Kd” value runs as follows: under setting [3], 24 nM; under setting [4], 165 nM.

Turning to “CAGGUAGCUACAGGAUAUACACAGCUCAGUAAACUGAGCAAAAGAACUACAUGAGGAUCACCCAUGUAGAAGGGUAGCUGCCUG”, the “apparent Kd” value under setting [3] came out at 16.8 nM and the “apparent Kd” value under setting [4] was found to be 18.8 nM.

On to “UUGGACGUCGGAGGAUAUGUAGGAUAUUCCUACAUGAGGAUCACCCAUGUUGACAUGGAAGAAGGACAGAAGGACGAUGUCCAU”, for which the “apparent Kd” value is, setting by setting: under setting [1], 352 nM; under setting [2], 4.83 nM.

Turning to “AGUGUCAUCGAGAAGGCCUCAACAUGAGGAUCACCCAUGUUGCAAAAUGGGAGGAUAUCGCGCGUUCUAAAACGUUUCGUAGCA”, the “apparent Kd” value was determined as 54.1 nM under setting [1] and 18 nM under setting [2].

Regarding “AAUAUACAUGAGGAUCACCCAUGUUUUGGUGCAUGAGGAUAUAAAAACAAUUACAUAAAGUUAGAAGGCAUGAAUA”, the “apparent Kd” value under setting [1] was 54.9 nM and the “apparent Kd” value under setting [2] is 47.9 nM.

As for “AAAAAAAAAGUAGAGGAUAUCCGAGUGGUAACAUGAGGAUCACCCAUGUGAAGAAAGGAAGAUGAGGAGAAGGCUACAAAAAAAAA”, the “apparent Kd” value by setting is: under setting [1], 47.5 nM; under setting [2], 21.9 nM.

As to “GGGUACCUCGGAGGAUAUCAUGUAAAUACAUGAGGAUCACCCAUGUCGAUGGAGACAUCGGAGAUUGAGAAGGCCGAUGUACCG”, the “apparent Kd” value amounted to 168 nM under setting [1] and 9.32 nM under setting [2].

For “GGAAUACAUGAGGAUCACCCAUGUAAGGAUAUGCUGAAUAACACGGAAUAAUCGUGCAGCAGAAGGUACAAAGG”, the “apparent Kd” value under setting [3] stood at 145 nM and the “apparent Kd” value under setting [4] turned out to be 111 nM.

As for “GUCAUGUCAGGAUAUUUUGGUCAACUCAUCGGUCGACCCUAAGAGAAGGGACAUGAGGAUCACCCAUGUUCGCA”, the “apparent Kd” value came out at 26.8 nM under setting [3] and 77.8 nM under setting [4].

“AAGAGGUGAGGAUAUCGAAGAAGAAGAAGAAGAAGAAGAAACGAGAAGGCACAUGAGGAUCACCCAUGUAAGAA”: the “apparent Kd” value came out at 22.5 nM under setting [3] and 19.9 nM under setting [4].

Turning to “CCGACCCAAGGAUAUUGUACUGCUGACAUGAGGAUCACCCAUGUAUGUUAACUCGGCCGACGAGAAGGUGGCGACA”, the “apparent Kd” value runs as follows: under setting [3], 26.8 nM; under setting [4], 23.9 nM.

In the case of “AUCAUCCUAGGAUAUACAUGGAUAUACAUUCAUGUGGACCUACAUGAGGAUCACCCAUGUAGAAGGAGGAUGAU”, the “apparent Kd” value by setting is: under setting [3], 33.4 nM; under setting [4], 88.8 nM.

Take “GAAUUAUUGAUCCAAUUUUACAACAUGAGGAUCACCCAUGUGCAGGAUAUCGUGUGUUUUAUAUUCGAGAAGGGCAAGAACUUU”: the “apparent Kd” value is, setting by setting: under setting [3], 141 nM; under setting [4], 300 nM.

As to “AACCUAAAACAGAAGGCCAGCUACAUGAGGAUCACCCAUGUCGAAUCAUGGAGGAUAUGUUGUAAUUUACUCGCAGAUGAGUGC”, the “apparent Kd” value under setting [2] was 5.92 nM.

As to “AGGUAACAUGAGGAUCACCCAUGUACCAAUAAUGCAGGAUAUCGACACGAAAAUACGUGUCGAGAAGGGCAUGAAA”, the “apparent Kd” value is, setting by setting: under setting [1], 14.1 nM; under setting [2], 16.4 nM.

“GCGUAAUUGAUCCUAUUUACCAACAUGAGGAUCACCCAUGUGCAGGAUAUGCUAAAGAUAGAUAAGCAGAAGGGCAUUUACCGC”: the “apparent Kd” value is, setting by setting: under setting [3], 47 nM; under setting [4], 211 nM.

For the sequence “ACAUACUUUCGAGGAUAUCGGUGAUAAUUUUUACGAGAAGGCGAUAAAAGAUAUAAUCUUAUAGACAUGAGGAUCACCCAUGUA”, the “apparent Kd” value reads like this: under setting [1], 30.5 nM; under setting [2], 26.4 nM.

With “AGGAUACACCAGAAGGACAUGAGGAUCACCCAUGUAGGAUAUGGGUACGCCGACAUUAGUCUGCUCUCGGUAGACUUUCCUGAU”, the “apparent Kd” value was determined as 75.1 nM under setting [1] and 10.4 nM under setting [2].

For “CGGUAACAUGAGGAUCACCCAUGUGAGGAUAUCGUACGUUCGUCGAAAGACGAUCGUACGAGAAGGCAUGACCG”, the “apparent Kd” value under setting [3] came to 47.5 nM and the “apparent Kd” value under setting [4] was 22.2 nM.

In the case of “GGGUCACAUGAGGAUCACCCAUGUGAGGAUAUGAUACUAUGUACUUCGGUACAUAGUAUCAGAAGGCACAUAAA”, the “apparent Kd” value was 36.6 nM under setting [3] and 123 nM under setting [4].

As for “GCAGCUAAUAUUAUACAUGAGGAUCACCCAUGUUACAUGUGUAAGGAUAUUGAUGUUUAUAUAAACAAGAAGGUACGAAGCUGC”, the “apparent Kd” value was found to be 20.5 nM under setting [1] and 13.1 nM under setting [2].

Consider “GGAUGAUUAAUAGGAUAUUAGUUGUAAAAUGGUUAAGAAGGAUUAAUGAUUUAAACGACCAGUUACAUGAGGAUCACCCAUGUA”, for which the “apparent Kd” value is, setting by setting: under setting [1], 21.6 nM; under setting [2], 18.9 nM.

With “AUCCGACAUGAGGAUCACCCAUGUCAGGAUAUGGACUGACACCCAAAGGGUGGAGGAACCAGAAGGGACUGGGC”, the “apparent Kd” value was 36 nM under setting [3] and 68.1 nM under setting [4].

On to “GGAUAGGGCAGAGGAUAUACGUGCUAGAGAUACUAGCAAAAUUUCCUCACAUGAGGAUCACCCAUGUAGAAGGCUGUCCUAUCG”, for which the “apparent Kd” value reads like this: under setting [3], 14.1 nM; under setting [4], 464 nM.

As to “AAAUAACAUGUAGGAUAUGCAGCAUUAACCAUCGCAGAAGGACAUGAGGAUCACCCAUGUGGCGAUACAAUGCAAUAAGGGAAU”, the “apparent Kd” value was 16.2 nM under setting [3] and 40.7 nM under setting [4].

As to “GGGUAGAUCCGAGGAUAUACAAUCCGGAAACGGUACAUGAGGAUCACCCAUGUAGAAGGCGGAUCUACAGGUACUAAAGUAGGG”, the “apparent Kd” value is, setting by setting: under setting [3], 16 nM; under setting [4], 14.2 nM.
